CHRM5 antagonist = CHRM5 antagonism in calcium assay; CHO-hM5 cells, Fluo-8 calcium fluorescence, ACh EC80; inhibition, % at 3 µM; P08912; actives 0.59% (n = 360,000);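 active = inhibition above a per-plate cutoff, the mean of that plate's test compounds plus 3 SD, cut at about 27% in these data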;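 also: 0% = acetylcholine EC80 with DMSO and 100% = DMSO without agonist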
Target sequence (P08912 whole entry, looked up): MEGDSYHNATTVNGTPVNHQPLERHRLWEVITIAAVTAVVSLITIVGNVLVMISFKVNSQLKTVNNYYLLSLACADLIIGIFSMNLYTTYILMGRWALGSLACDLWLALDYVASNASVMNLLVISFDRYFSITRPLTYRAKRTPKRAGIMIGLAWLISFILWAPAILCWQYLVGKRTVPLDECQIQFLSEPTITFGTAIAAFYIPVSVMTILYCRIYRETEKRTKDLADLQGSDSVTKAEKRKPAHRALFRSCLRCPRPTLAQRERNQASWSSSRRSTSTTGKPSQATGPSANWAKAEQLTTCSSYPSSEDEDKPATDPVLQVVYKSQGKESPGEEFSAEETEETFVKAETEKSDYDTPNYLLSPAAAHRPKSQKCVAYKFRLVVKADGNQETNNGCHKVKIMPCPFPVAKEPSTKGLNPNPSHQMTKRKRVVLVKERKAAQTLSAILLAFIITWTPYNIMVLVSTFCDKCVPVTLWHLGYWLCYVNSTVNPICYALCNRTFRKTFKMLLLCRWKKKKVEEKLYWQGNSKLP
M4 PAM = CHRM4 positive allosteric modulation; P08173; AID 624126; CHO-K1 hM4/Gqi5, Fluo-8 calcium fluorescence, ACh EC20; 0% = ACh EC20, 100% = maximal ACh; actives 0.4% (n = 360,000); activation, % at 3 µM;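 active = activation above its plate's cutoff, the mean activation of sample wells plus 3 SD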
CHRM4 agonist = agonists of human muscarinic M4 receptor (CHRM4) | CHO-K1 hM4/Gqi5, Fluo-8 calcium fluorescence; vehicle 0%, full acetylcholine response 100% | activation, % at 3 µM | AID 624127 | actives 0.14% (n = 360,000);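 active = activation above the run mean over all test wells plus 3 SD, cut at about 32% in these data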;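 also: peak over basal fluorescence ratio per well then scaled between controls; 0% = DMSO wells and 100% = acetylcholine at EC100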
CHRM4 antagonist = blocks acetylcholine activation of human M4 receptor | CHO-hM4 cells, ACh EC80, Fluo-8 calcium fluorescence | inhibition, % at 3 µM | actives 0.73% (n = 360,000) | AID 624125;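 active = inhibition above its plate's cutoff, the mean inhibition of sample wells plus 3 SD, cut at about 27% in these data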;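 also: 0% = acetylcholine EC80 with DMSO and 100% = DMSO without agonist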
CHRM5 agonist = CHRM5 agonism in calcium assay. activation, % at 3 µM. AID 624037. actives 0.19% (n = 360,000). CHO-K1 hM5 cells, Fluo-8 calcium fluorescence; 0% DMSO wells, 100% maximal acetylcholine response. P08912;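 active = activation above the run's mean over test compounds plus 3 SD, cut at about 23% in these data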;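 also: signal is peak over basal fluorescence ratio across the kinetic read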
M5 PAM = potentiates acetylcholine response at human M5 receptor; P08912; CHO-K1 hM5, Fluo-8 calcium, ACh EC20 PAM; 0% = ACh EC20, 100% = ACh EC100; activation, % at 3 µM; actives 0.3% (n = 360,000);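 active = activation above the run cutoff, the mean activation of all test compounds plus 3 SD, cut at about 18% in these data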
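Assay system – human M5 receptor in CHO-K1 cells · Read-out – % activation, ACh-normalized · Technique – Fluo-8 calcium fluorescence · Dosing – single-point, 3 µM nominal · Incubation – Fluo-8 loading 80 min at 37 °C plus 30 min room temperature · Repeats – singlicate, one well per test compound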
* hit, by the source's call; ! = not active in a repeat. This is a sample that favours compounds with a hit; in the whole collection about 1.8% have one here.

O=C(Nc1cccc(-c2cnc3ccccc3n2)c1)c1cccc(NC(=O)c2ccco2)c1 was read as CHRM5 antagonist 26, M4 PAM -24, CHRM4 agonist 20, CHRM4 antagonist 42*, CHRM5 agonist 4 and M5 PAM -18.
`FC(F)(F)c1cccc(N2CCN(C(=S)NCC3CCCO3)CC2)c1` (stereo not drawn) gave CHRM5 antagonist 27*, M4 PAM -8, CHRM4 agonist 10, CHRM4 antagonist -2, CHRM5 agonist -1 and M5 PAM -16.
Screening O=C1c2ccccc2NC(c2ccccc2)N1Cc1ccccc1 (stereo not drawn) returned CHRM5 antagonist 11, M4 PAM -11, CHRM4 agonist 9, CHRM4 antagonist 6, CHRM5 agonist -15 and M5 PAM -2.
COc1ccc(NC(=O)C2CCN(S(=O)(=O)c3ccc4c(c3)NC(=O)CO4)CC2)cc1 was read as CHRM5 antagonist 12, M4 PAM 3, CHRM4 agonist 1, CHRM4 antagonist -10, CHRM5 agonist -6 and M5 PAM -6.
For COc1ccc(/C=C2\SC(N)=NC2=O)cc1 the results were CHRM5 antagonist 2, M4 PAM -6, CHRM4 agonist 0, CHRM4 antagonist 1, CHRM5 agonist 4 and M5 PAM -4.
Screening O=C(Nc1ccc(Cl)cc1)Nc1ccccc1CC[N+](=O)[O-] returned CHRM5 antagonist 29*, M4 PAM -8, CHRM4 agonist 17, CHRM4 antagonist -7, CHRM5 agonist 8 and M5 PAM -17.
Screening COCCCN1C(=O)C(CC(=O)NCCN2CCOCC2)CC(C(=O)N(C(C)C)C(C)C)=C1C (stereo not drawn) returned CHRM5 antagonist 2, M4 PAM 6, CHRM4 agonist 1, CHRM4 antagonist -13, CHRM5 agonist 0 and M5 PAM -1.
For CCC1(CC)NC(=O)N(CC(=O)N2CCc3ccccc32)C1=O the results were CHRM5 antagonist 2, M4 PAM 19*, CHRM4 agonist 0, CHRM4 antagonist -20, CHRM5 agonist -3 and M5 PAM 20*.
Screening COc1ccc2cc3[n+](cc2c1OC)CCc1cc2c(cc1-3)OCO2 returned CHRM5 antagonist -3, M4 PAM -14, CHRM4 agonist 0, CHRM4 antagonist 41*!, CHRM5 agonist 0 and M5 PAM -4.
For CC(O)(c1ccc(F)c(F)c1)c1nc(-c2cccc3cccnc23)cs1 (stereo not drawn) the results were CHRM5 antagonist 2, M4 PAM 4, CHRM4 agonist 0, CHRM4 antagonist -7, CHRM5 agonist -2 and M5 PAM 1.
For COc1ccc(CCNC(=O)CN2CCN(Cc3ccccc3F)C2=O)cc1OC the results were CHRM5 antagonist 7, M4 PAM 14, CHRM4 agonist 0, CHRM4 antagonist 10, CHRM5 agonist 2 and M5 PAM 5.
For CCCCCNC(=O)C(c1cc2ccccc2o1)n1c(=O)c(-c2ccco2)nc2ccccc21 (stereo not drawn) the results were CHRM5 antagonist -10, M4 PAM 27*, CHRM4 agonist 1, CHRM4 antagonist -11, CHRM5 agonist 0 and M5 PAM 8.
For CCc1ccc(Cn2ncc3c(C(=O)O)cc(C)nc32)cc1 the results were CHRM5 antagonist 10, M4 PAM -16, CHRM4 agonist 1, CHRM4 antagonist 34*, CHRM5 agonist 0 and M5 PAM -4.
O=C1/C(=C/c2ccc(N3CCCC3)cc2)NC(=S)N1C1CC1 was read as CHRM5 antagonist 54*, M4 PAM -27, CHRM4 agonist 46*, CHRM4 antagonist 36*, CHRM5 agonist 69* and M5 PAM -18.
For Cc1c(O)c(S(=O)(=O)c2ccccc2)c(=O)n(-c2ccccc2)c1-c1ccccc1 the results were CHRM5 antagonist 4, M4 PAM 10, CHRM4 agonist 1, CHRM4 antagonist 27*, CHRM5 agonist -3 and M5 PAM 0.
CCN1CCCC1CNC(=O)c1ccc(Sc2ccc(F)cc2)c([N+](=O)[O-])c1 (stereo not drawn) was read as CHRM5 antagonist 13, M4 PAM -29, CHRM4 agonist 3, CHRM4 antagonist 95*, CHRM5 agonist -19 and M5 PAM -23.
Screening CCCCn1c(=NC(=O)c2ccco2)c(C(=O)OCC)cc2c(=O)n3cccc(C)c3nc21 returned CHRM5 antagonist -12, M4 PAM 8, CHRM4 agonist 5, CHRM4 antagonist -11, CHRM5 agonist 3 and M5 PAM 22*.
Screening COc1ccccc1-c1csc(C(O)c2ccccc2)n1 (stereo not drawn) returned CHRM5 antagonist 6, M4 PAM -4, CHRM4 agonist 1, CHRM4 antagonist 0, CHRM5 agonist 0 and M5 PAM 6.
For CC[C@H](C)Cc1cn([C@@H](CCCN=C(NC(=O)OC(C)(C)C)NC(=O)OC(C)(C)C)C(=O)NCCCCCCCCCCC(=O)N2CCN(C(=O)OC(C)(C)C)CC2)nn1 the results were CHRM5 antagonist 6, M4 PAM -14, CHRM4 agonist 1, CHRM4 antagonist 36*, CHRM5 agonist -11 and M5 PAM -5.
For O=C(Nc1ccc(Cl)cc1)Nc1csc([N+](=O)[O-])c1 the results were CHRM5 antagonist 37*, M4 PAM -6, CHRM4 agonist 11, CHRM4 antagonist 7, CHRM5 agonist 6 and M5 PAM -33.
CCOc1ccc(CCNC(=O)CSc2n[nH]c(N)n2)cc1OCC was read as CHRM5 antagonist 30*, M4 PAM -7, CHRM4 agonist 0, CHRM4 antagonist 13, CHRM5 agonist -3 and M5 PAM -8.
CCC(CO)NCC(O)COCc1ccc2c(c1)OCO2 (stereo not drawn) was read as CHRM5 antagonist -1, M4 PAM 20*, CHRM4 agonist 1, CHRM4 antagonist -13, CHRM5 agonist -4 and M5 PAM 0.
O=C(Oc1coc(CSc2ncccn2)cc1=O)c1ccc(Br)o1 was read as CHRM5 antagonist 11, M4 PAM 12, CHRM4 agonist 1, CHRM4 antagonist -3, CHRM5 agonist -2 and M5 PAM -4.
`CCOc1ccc(-c2c(C(=O)N/N=C(\C)c3cccnc3)nnn2-c2nonc2N)cc1` gave CHRM5 antagonist -4, M4 PAM 11, CHRM4 agonist 3, CHRM4 antagonist 8, CHRM5 agonist 7 and M5 PAM 20*.
`CCOc1ncccc1C(=O)OCC(=O)Nc1nnc(-c2ccccc2)o1` gave CHRM5 antagonist 0, M4 PAM -2, CHRM4 agonist 1, CHRM4 antagonist -9, CHRM5 agonist 2 and M5 PAM 1.
Cc1ccc(-c2csc(NC(=O)c3cc([N+](=O)[O-])ccc3N3CCOCC3)n2)cc1 was read as CHRM5 antagonist 8, M4 PAM 3, CHRM4 agonist 0, CHRM4 antagonist 1, CHRM5 agonist -3 and M5 PAM 0.
